Compound activity (PubChem)
L major viab = Leishmania major promastigote growth inhibition, primary screen | Leishmania major promastigotes, resazurin fluorescence viability | inhibition, % at 10 µM | actives 9% (n = 200,000) | AID 1063, 2008; in the data active = inhibition above about 50%;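 note: promastigotes grown with compound for 44 hours at 28 °C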
Dynein cargo inh = inhibitors of GR-EGFP nuclear translocation, primary screen, dynein cargo transport inhibitor project, imaging, high-content, 3617.4 mouse cells. actives 0.47% (n = 220,000). AID 1381, 2008. test concentration mostly 20 µM; stimulated with dexamethasone, 1 µM; hits give low values. z-score, hits read low;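 active = plate z-score of nuclear minus cytoplasmic receptor signal below a set negative limit, without overly bright fluorescence or cell loss, cut at about -3.5 in these data, passing the limit was not always enough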;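 note: z-score of nuclear minus cytoplasmic ring GR-EGFP intensity difference per well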
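Also added: dexamethasone, 1.0 µM final. Medium: tet-free, stripped-serum medium. Detection: fixed, Hoechst-stained cells imaged at 10x for EGFP. Read-out: nuclear-to-cytoplasmic GR-EGFP distribution per well. Times: induction 48 h, compound 1 h, agonist 30 min.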
Autophagy HCS = autophagy modulators in MEF cells, primary screen, imaging, high-content, MEF GFP-LC3 | MEF GFP-LC3 puncta imaging; test concentration mostly 10 µM | calls only at 10 µM (by protocol) | actives 0.98% (n = 190,000) | AID 463193, 2010;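 active = percentage of spot-positive cells more than 3 SD above its plate mean, without a fluorescence outlier flag or 80% toxicity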;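 note: spot-positive cell cutoff set from DMSO-treated cells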
MT stabilize HCS = microtubule stabilizers in HeLa cells, primary screen, imaging, high-content imaging | HeLa tubulin immunostaining HCS, 24 h; share of cells brighter than vehicle mean+2SD | % tubulin-high responders, % at 10 µM | actives 0.83% (n = 200,000) | AID 2205, 2009;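 active = plate Z-score above 3 for both tubulin-high and condensed-nucleus cell shares, with cell loss under 80%, at 10 µM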;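 note: anti alpha tubulin signal scored within the nucleus-defined area of each cell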
CHOP inhibitor = inhibitors of CHOP promoter induction, primary screen, cell-based, unfolded protein response, luciferase reporter. CHO-K1 CHOP-promoter luciferase, tunicamycin-induced, 15-18 h. inhibition, % at 10 µM. actives 3.8% (n = 220,000). AID 2732, 2010;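 active = compounds that reduced the stress-induced luciferase reporter signal by more than about 70% of percent inhibition, limit read from the data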;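 note: 0% = tunicamycin plus vehicle and 100% = wells without tunicamycin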
bCat nuc transl = modulators of beta-catenin nuclear translocation, primary screen, imaging, HeLa cells, immunofluorescence, high-content | nuclear translocation activity, % at 5 µM | actives 0.3% (n = 190,000);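 active = nuclear translocation activity above 50% at 5 µM, with a well cell count of 50 or more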;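 note: per-cell ratio of nuclear to cytoplasmic median beta-catenin stain intensity; plate controls were DMSO negative control for no effect and GSK-3 inhibitor IX positive control for full effect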
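Signal – beta-catenin immunofluorescence imaging with DAPI · Test system – human HeLa cell line · Dosing – 5 µM primary single dose, 0.1% DMSO, 0.02–20 µM confirmation series · Measure – % activation, nuclear-to-cytoplasmic median beta-catenin signal ratio per cell · Incubation – 24 h compound exposure at 37°C, 5% CO2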
* hit, by the source's call; i = inactive; · = not tested or not shown; + = active, no number. Sampled rows, rich in hits. Any-hit rate of the full collection: about 12%.

SMILES | L major viab | Dynein cargo inh | Autophagy HCS | MT stabilize HCS | CHOP inhibitor | bCat nuc transl
COC(=O)c1cc(Cl)nc2ccccc12 | -5 | 1.4 | i | 3 | -32 | -1
CNC(=S)N1N=C(c2ccc(Br)cc2)CC1c1ccc(N(C)C)cc1 (centres undefined) | 51* | -0.65 | i | 4 | 27 | 0
c1cc(Nc2ncnc3sc4c(c23)CCC4)ccn1 | -5 | 0.31 | i | 2 | 6 | -1
Cc1c(C(=O)N2CCc3ccccc32)cnn1C | -7 | -0.46 | i | 5 | -15 | ·
COc1cccc(C2=NOC(C(=O)NCc3ccc(F)cc3)C2)c1 (centres undefined) | -5 | -0.33 | i | 6 | -11 | 6
COc1ccc(N(C(=O)c2cnsn2)C(C(=O)NC2CCCCC2)c2ccncc2)cc1 (centres undefined) | 58* | -0.062 | i | 2 | 11 | 1
c1ccc(NC2=Nc3cccc4cccc2c34)cc1 | 49 | -0.63 | i | 3 | 34 | 1
Cc1cc(NC(=O)c2ccccc2Cl)no1 | -3 | 0.15 | i | 2 | -11 | 0
CC(=O)c1ccc(NS(=O)(=O)c2ccc(C)cc2)cc1 | -4 | 0.065 | i | 6 | 24 | -3
COCC(=O)N(Cc1ccco1)c1nnc(C2CCOC2)s1 (centres undefined) | -8 | -0.97 | + | 2 | 36 | ·
CN=c1scc(C)n1/N=C/c1ccc(O)c(O)c1O | -4 | -0.51 | i | 2 | -57 | ·
COC(=O)c1c(NC(=O)COC(=O)[C@@H](NS(=O)(=O)c2ccc(C)cc2)C(C)C)sc2c1CCC2 | 94* | -0.32 | i | 3 | 62 | -1
COC(=O)c1ccccc1NC(=S)N(Cc1ccc2c(c1)OCO2)Cc1cc2cc(OC)ccc2[nH]c1=O | 55* | -0.49 | i | 3 | 17 | 0
C=CCc1ccc(OCCCN2CCCC(C)C2)c(OC)c1 (centres undefined) | 100* | -0.6 | i | 3 | 14 | 4
COc1ccccc1OCC(O)Cn1c(=N)n(CCN2CCCCC2)c2ccccc21 (centres undefined) | 65* | 1 | + | 2 | -4 | ·
CCOC(=O)c1ccc(CN(Cc2ccc(C)cc2)S(=O)(=O)c2cccc([N+](=O)[O-])c2)cc1 | -6 | -0.46 | i | 3 | -16 | -3
CNC(=S)NNC(=O)c1sccc1OCc1ccc(Cl)cc1Cl | -11 | -0.96 | i | 2 | -14 | 2
N#C/C(=C\C1CC=CCC1)c1nc2ccccc2[nH]1 (centres undefined) | 95* | -0.16 | i | 2 | 11 | 0
CNc1ccc(Br)cc(C(=O)/C=C/c2cccc(OC)c2)c1=O | 57* | -1.7 | i | 13* | -69 | 38
O=C(Nc1nnc(-c2ccc3c(c2)CCCC3)o1)c1ccc(Cl)cc1Cl | -3 | 1.3 | i | 7 | 98* | 0
Cc1ccc(OC(=O)c2cc(C)nn2C(C)(C)C)cc1 | · | 0.42 | · | · | -7 | -2
O=C(c1cc(C(=O)NCCc2ccccc2)c(=O)n(CCc2ccccc2)c1)c1cc(Cl)ccc1O | 98* | -0.53 | i | 6 | 82* | 2
CC(C)n1cc(/C=C(\C#N)S(=O)(=O)c2ccccc2)c2ccccc21 | -1 | 0.24 | i | 2 | -7 | ·
O=C(NCCN1CCOCC1)c1ccncc1 | -8 | -0.54 | i | 3 | 16 | -6
Cc1ccc(N2C(=O)C3NN=C(C(=O)OCc4ccccc4)C3C2=O)c(C)c1 (centres undefined) | -12 | -0.65 | i | 4 | -6 | -1
SMILES | L major viab | Dynein cargo inh | Autophagy HCS | MT stabilize HCS | CHOP inhibitor | bCat nuc transl
COc1cccc(-c2csc3nnc(SCC(=O)c4ccc(NC(C)=O)cc4)n23)c1 | -7 | -0.17 | i | 3 | 79* | 2
COc1cc(/C=N/Nc2snc(SC)c2C#N)cc(OC)c1OC | 0 | 0.36 | i | 3 | 20 | 0
O=C(c1cnn2c(C(F)(F)F)cc(-c3ccc4c(c3)OCO4)nc12)N1CCCCC1 | 99* | 1.1 | i | 5 | 31 | 0
Cn1c(=O)c2c(ncn2CCN(CCO)Cc2ccccc2)n(C)c1=O | 0 | 0.23 | i | 2 | -3 | -3
CC(=O)N1CCN(c2ccc(NC(=O)c3ccc(C(C)(C)C)cc3)cc2)CC1 | 97* | -0.36 | i | 2 | -1 | -1
Cc1cc(NC(=O)Cn2nnc3sc4c(c3c2=O)CCC(C(C)(C)C)C4)no1 (centres undefined) | 9 | -0.0046 | i | 4 | 81* | 5
O=C(NCc1ccncc1)C(=O)NCC(c1ccco1)N1CCN(c2ccc(F)cc2)CC1 (centres undefined) | 55* | 0.73 | i | 1 | 5 | 5
CCOC(=O)C1CCCN(C(=O)c2ccc(Cn3c(=S)[nH]c4cc(C(=O)OC)ccc4c3=O)cc2)C1 (centres undefined) | 13 | 0.42 | i | 18* | 19 | ·
CCOc1ncccc1C(=O)N1CCCSC1=Nc1ccc(C(C)=O)cc1 | 3 | 0.13 | i | 2 | -1 | -5
CC1CN(c2nc(-c3ccccc3)nc3ccccc23)CC(C)O1 (centres undefined) | 12 | 0.1 | i | 3 | 82* | ·
Cc1cc(C(=O)N2CCN(S(=O)(=O)c3ccccc3F)CC2)c(C)o1 | 6 | -0.047 | i | 2 | -12 | -2
c1ccc(-n2ncc3c(N4CCN(CCOc5cccc6ccccc56)CC4)ncnc32)cc1 | 99* | -1.4 | i | 1 | 62 | ·
COc1cc(N=Nc2cccc(S(N)(=O)=O)c2)c2ccccc2c1N | · | 0.069 | · | · | 12 | 0
COc1cccc(C2(CSc3nnc(-c4cc(OC)c(OC)c(OC)c4)o3)OCCO2)c1 | 13 | -0.16 | i | 3 | 1 | 3
O/C(=C\Sc1nnc(Cc2ccccc2)o1)c1ccc(F)cc1 | -5 | 1.2 | i | 2 | -4 | ·
COc1ccccc1/C=C/C=N/NC(=O)c1ccc2nc[nH]c2c1 | 56* | -0.5 | i | 2 | 1 | -2
Cc1ccc(Sc2ccc(CN3CCCC3)cc2[N+](=O)[O-])cc1 | 82* | 0.17 | i | 3 | 0 | 2
CC1=C(CC(=O)c2ccccc2)C(=O)c2ccccc2C1=O | 94* | 0.42 | i | 2 | -35 | ·
CC(C)Nc1nnc(SCC(=O)Nc2ccc3c(c2)C(=O)c2ccccc2C3=O)s1 | 97* | 0.21 | i | 1 | 32 | ·
O=[N+]([O-])c1nn(-c2ccc(Cl)cc2)n(O)c1=NCc1ccncc1 | 75* | -1 | i | 5 | 7 | 0
Cc1ccnc(NC(=O)Nc2ccc3c(c2)OCO3)c1 | 0 | 0.28 | i | 3 | 22 | -2
